{"source": "ChEMBL document CHEMBL5036309", "about": "“Orally Active Peptide Vector Allows Using Cannabis to Fight Pain While Avoiding Side Effects” (J Med Chem, 2021)", "key": {"[1]": {"tested_on": "BEND3", "test": "Induction of BBB translocation in mouse BEND3 cells measured after 24 hrs by fluorescence analysis", "type": "functional, cell-based", "summary_of_the_method": "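5(6)-Carboxyfluorescein-labeled peptides were applied to a transwell BBB model of bEnd.3 cells. Translocation (%) was measured as fluorescence in the basolateral chamber after 24 h, with a trans-BBB peptide as positive control. Barrier integrity was checked afterward by FD4 dextran permeability. Mean ± SEM, n = 3–6, independent cultures on different days.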"}, "[2]": {"tested_on": "Mus musculus", "test": "Immunogenicity in CD1 mouse at 100 ug administered for 5 consecutive days and booster dose on day 15 measured upto 19 days by ELISA", "type": "ADME, organism-based", "details": "in vivo, 456 h, time <=19 day, dose 100 µg", "summary_of_the_method": "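Female outbred Hsd:ICR (CD-1) mice (n = 10) got IV peptide 100 μg/dose in PBS + 2% DMSO on 5 consecutive days with a boost on day 15. Controls were KLH conjugate 30 μg (n = 5) and PBS (n = 5). Sera from days 0, 9 and 19 were tested by indirect ELISA on plates coated with peptide-BSA 1 μg/mL, using anti-IgG-HRP, TMB and A450. Titer (log10) = reciprocal of the last dilution above the day-0 serum signal + 2 SD.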"}, "[3]": {"test": "Drug internalization in mouse BEND3 cells by confocal microscopic analysis", "type": "ADME, cell-based", "summary_of_the_method": "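bEnd.3 mouse brain endothelial cells were exposed to 5(6)-carboxyfluorescein-labeled peptides and counterstained with Hoechst 33342 and CellMask Deep Red membrane stain. Imaging used point-scanning confocal microscopy with a 63× oil objective, 405 nm excitation for the stains and 488 nm for the peptide.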"}, "[4]": {"tested_on": "Mus musculus", "test": "Protection against THP-induced amnesic effect in mouse assessed as reduction in memory impairment at 5 to 20 mg/kg, po pretreated for 30 mins followed by THP addition", "type": "functional, organism-based", "details": "dose 5-20 mg/kg", "summary_of_the_method": "(§1)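 V-maze novel object recognition. Day 1 was 9 min habituation. Day 2 was 9 min training with two identical objects. Peptide was given IV (20 mg/kg) or orally (5, 10, 20 mg/kg) right after training, then IP THC 3 mg/kg or vehicle 30 min later. The 9 min test came 24 h later with one object replaced. Discrimination index = (novel − familiar)/total exploration time; exploration meant the nose oriented within 2 cm of the object. Fisher LSD.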"}, "[5]": {"tested_on": "Mus musculus", "test": "Protection against THP-induced amnesic effect in mouse assessed as reduction in memory impairment at 20 mg/kg, iv pretreated for 30 mins followed by THP addition", "type": "functional, organism-based", "summary_of_the_method": "as §1"}, "[6]": {"tested_on": "Mus musculus", "test": "Analgesic activity in mouse assessed as pain response at 5 to 20 mg/kg, po pretreated with compound for 30 mins followed by THP addition and measured after 60 mins by hot plate test", "type": "functional, organism-based", "details": "dose 5-20 mg/kg, time 90.0 min", "summary_of_the_method": "(§2)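 Mice got peptide or vehicle IV (20 mg/kg) or orally by gavage (5, 10, 20 mg/kg) 30 min before IP THC 10 mg/kg (vehicle 5% ethanol, 5% Cremophor-EL, 90% saline). Latency to jump on a 52 ± 0.5 °C hot plate was read 60 min after THC, with a 240 s cutoff. Mean ± SEM, n = 10–12 (IV) or 5–8 (oral); Fisher LSD.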"}, "[7]": {"tested_on": "HEK293T", "test": "Inhibition of human c-YFP fused CB1R/n-YFP fused 5HT2A receptor heterodimer formation transfected in human HEK293T cells at 4 uM incubated for 4 hrs by BIFC assay", "type": "cell-based", "summary_of_the_method": "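HEK-293T cells were cotransfected 48 h with 5HT2AR-cYFP and CB1R-nYFP (4 μg cDNA each, polyethylenimine), then treated with 4 μM peptide or vehicle for 4 h at 37 °C. Reconstituted YFP Venus was read on 20 μg protein at 530 nm emission with 400 nm excitation, minus the fluorescence of non-expressing cells. Mean ± SEM, n = 10–30.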"}, "[8]": {"tested_on": "Mus musculus", "test": "Analgesic activity in mouse assessed as pain response at 20 mg/kg, iv pretreated with compound for 30 mins followed by THP addition and measured after 60 mins by hot plate test", "type": "functional, organism-based", "details": "time 90.0 min", "summary_of_the_method": "as §2"}}, "note": "Activity calls are given as the source filed them. Square brackets hold non-standard residues; d marks the D form. Peptide text beside a SMILES is read from it."}
{"smiles": "CC[C@@H](C)[C@@H](NC(=O)CNC(=O)[C@@H](C)NC(=O)[C@H](NC(=O)[C@@H](Cc1ccc(O)cc1)NC(=O)[C@@H](C)NC(=O)[C@@H](Cc1ccc(O)cc1)NC(=O)[C@@H](CCSC)NC(=O)[C@@H](Cc1ccc(O)cc1)NC(=O)[C@H](NC(=O)[C@@H](CC(C)C)NC(=O)[C@H](N)Cc1c[nH]c2ccccc12)[C@H](C)CC)C(C)C)C(=O)N[C@H](CC(C)C)C(=O)N[C@H](CCCCN)C(=O)N[C@H](CCCNC(=N)N)C(=O)N[C@H](Cc1c[nH]c2ccccc12)C(N)=O", "note": "(H-[dW][dL][dI][dY][dM][dY][dA][dY][dV][dA]G[dI][dL][dK][dR][dW]-NH2)", "values": [{"measurement": "Activity", "setting": "[1]", "value": "Active"}, {"measurement": "Activity", "setting": "[2]", "value": "Non-Toxic"}, {"measurement": "Drug uptake", "setting": "[3]", "value": "Active"}, {"measurement": "Activity", "setting": "[4]", "value": "Active"}, {"measurement": "Activity", "setting": "[5]", "value": "Active"}, {"measurement": "Activity", "setting": "[6]", "value": "Active"}, {"measurement": "inhibition", "setting": "[7]", "value": "Active"}, {"measurement": "Activity", "setting": "[8]", "value": "Active"}]}
